In ChEMBL document CHEMBL1134702, “Arylalkylidene rhodanine with bulky and hydrophobic functional group as selective HCV NS3 protease inhibitor” (Bioorg Med Chem Lett, 2001):

Key:
Plasminogen = Plasminogen (Homo sapiens, UniProt P00747); experiment: Inhibitory activity against plasmin
In short: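 Fluorogenic casein-substrate protease kit assay using 0.002U plasmin per reaction at 30 °C, stopped within the linear phase of the reaction; IC50 determined.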

NS3 = NS3 (Hepatitis C virus, UniProt A3EZJ3); experiment: Inhibitory activity against hepatitis C virus (HCV) NS3 protease; parameters: species or system Hepacivirus hominis
In short: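 His-tagged HCV NS3 fusion expressed in BL21(DE3) E. coli, purified, quantified by densitometry against BSA. Reaction started with GST-bead 5A5B substrate (3 µg); 37 °C, 15 min or <40% conversion. Cleavage read by SDS-PAGE, Coomassie, densitometry; IC50 determined.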

NS3, sequence (A3EZJ3 whole entry, the tested form may be a part): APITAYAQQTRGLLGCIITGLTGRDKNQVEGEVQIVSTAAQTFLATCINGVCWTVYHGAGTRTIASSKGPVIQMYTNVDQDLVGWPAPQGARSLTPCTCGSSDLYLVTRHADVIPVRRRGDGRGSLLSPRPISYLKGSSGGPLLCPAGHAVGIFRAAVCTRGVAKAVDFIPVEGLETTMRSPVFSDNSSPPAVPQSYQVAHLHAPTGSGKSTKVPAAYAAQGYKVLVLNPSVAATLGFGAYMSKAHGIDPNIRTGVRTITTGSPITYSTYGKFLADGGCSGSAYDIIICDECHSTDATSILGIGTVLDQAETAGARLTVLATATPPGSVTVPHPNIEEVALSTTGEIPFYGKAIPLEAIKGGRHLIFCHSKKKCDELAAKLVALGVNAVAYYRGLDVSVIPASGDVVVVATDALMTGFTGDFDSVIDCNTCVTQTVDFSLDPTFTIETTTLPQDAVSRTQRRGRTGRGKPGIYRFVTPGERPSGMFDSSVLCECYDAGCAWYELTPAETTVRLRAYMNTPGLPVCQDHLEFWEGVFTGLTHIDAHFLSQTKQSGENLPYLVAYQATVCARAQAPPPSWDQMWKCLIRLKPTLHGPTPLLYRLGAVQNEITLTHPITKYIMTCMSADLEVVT
Plasminogen, sequence (P00747 97-580 limits assumed): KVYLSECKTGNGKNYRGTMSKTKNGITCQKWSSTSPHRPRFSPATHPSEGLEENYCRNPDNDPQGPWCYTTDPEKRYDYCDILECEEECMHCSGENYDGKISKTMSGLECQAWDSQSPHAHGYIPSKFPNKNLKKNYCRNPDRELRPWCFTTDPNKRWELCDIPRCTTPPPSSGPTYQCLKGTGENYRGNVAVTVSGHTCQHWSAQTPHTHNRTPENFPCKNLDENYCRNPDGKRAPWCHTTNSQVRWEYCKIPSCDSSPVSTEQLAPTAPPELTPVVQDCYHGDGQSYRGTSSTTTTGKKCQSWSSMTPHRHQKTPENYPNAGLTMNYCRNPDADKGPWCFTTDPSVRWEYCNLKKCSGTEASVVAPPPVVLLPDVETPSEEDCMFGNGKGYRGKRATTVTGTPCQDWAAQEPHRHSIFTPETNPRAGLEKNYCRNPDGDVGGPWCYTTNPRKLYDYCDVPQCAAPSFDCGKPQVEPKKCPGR
Plasminogen, sequence (P00747 581-810 limits assumed): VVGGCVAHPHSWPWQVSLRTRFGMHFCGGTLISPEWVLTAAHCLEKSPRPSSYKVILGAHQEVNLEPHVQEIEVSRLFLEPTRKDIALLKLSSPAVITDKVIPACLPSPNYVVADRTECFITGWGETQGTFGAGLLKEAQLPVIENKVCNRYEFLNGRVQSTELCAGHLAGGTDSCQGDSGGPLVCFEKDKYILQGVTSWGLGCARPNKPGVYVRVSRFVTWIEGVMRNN

| SMILES | IC50 (Plasminogen) [µM] | IC50 (NS3) [µM] |
| --- | --- | --- |
| C=CCN1C(=O)/C(=C/c2cc3c(cc2[N+](=O)[O-])OCO3)SC1=S | < 1 | 40 |
| CCOC(=O)CN1C(=O)/C(=C(\C)c2cccc(OC(=O)N[C@@H](CC(C)C)C(=O)N(CCN(Cc3ccc(C(=O)OC)cc3)Cc3ccc(C(=O)OC)cc3)Cc3ccc(Cl)cc3)c2)SC1=S | 20 | 16 |
| O=C(O)CN1C(=O)/C(=C/c2cc([N+](=O)[O-])ccc2F)SC1=S | 13 | 64 |
| COC(=O)CN1C(=O)/C(=C/c2cc3c(cc2[N+](=O)[O-])OCO3)SC1=S | < 1 | 71 |
| CCOC(=O)CN1C(=O)/C(=C(\C)c2cccc(NS(=O)(=O)c3ccc(-c4ccc(S(=O)(=O)NCCNC(=O)OC(C)(C)C)cc4)cc3)c2)SC1=S | 20 | 15 |
| C/C(=C1/SC(=S)N(CC(=O)O)C1=O)c1ccc(-c2ccccc2)cc1 | 7 | 20 |
